Test results from ChEMBL document CHEMBL1157043, “An eco-friendly synthesis and antimicrobial activities of dihydro-2H-benzo- and naphtho-1,3-oxazine derivatives” (Eur J Med Chem, 2010).
≈ marks a conversion by molar mass, not a printed value.

Columns and labels:
Cryptococcus neoformans = test: Antimicrobial activity against Cryptococcus neoformans after 24 hrs; format: functional
In short: (§1)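 Broth microdilution per NCCLS guidelines in MOPS-buffered RPMI 1640. Starting inoculum was 1-5 × 10^3 cfu/mL, and plates were incubated at 35 °C. MIC was read spectrophotometrically at 492 nm after 24–48 h for yeasts and 72–96 h for mycelial fungi.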

Escherichia coli = test: Antimicrobial activity against Escherichia coli after 24 hrs; format: functional
In short: (§2)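 NCCLS microdilution in Mueller Hinton broth. Strains were grown 24 h on nutrient agar at 37 °C, suspended at about 1.0–2.0 × 10^7 cells/mL (McFarland-matched) in saline with 0.05% Tween 20, then diluted 100 µL into 10 mL medium. Compounds were taken from a 1 mg/mL DMSO stock as twofold dilutions, top final 50 µg/mL. Incubation was 35 °C in a moist, dark chamber, and MIC was read spectrophotometrically at 24 h.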

Staphylococcus aureus = test: Antimicrobial activity against Staphylococcus aureus after 24 hrs; format: functional; in short: as §2
Pseudomonas aeruginosa = test: Antimicrobial activity against Pseudomonas aeruginosa after 24 hrs; format: functional; in short: as §2
Aspergillus fumigatus [1] = test: Antimicrobial activity against Aspergillus fumigatus after 24 hrs; format: functional
Klebsiella pneumoniae = test: Antimicrobial activity against Klebsiella pneumoniae after 24 hrs; format: functional; in short: as §2
[2] = system: Trichophyton mentagrophytes; test: Antimicrobial activity against Trichophyton mentagrophytes after 24 hrs; format: functional
Candida albicans = test: Antimicrobial activity against Candida albicans after 24 hrs; format: functional; in short: as §1
Sporothrix schenckii = test: Antimicrobial activity against Sporothrix schenckii after 24 hrs; format: functional; in short: as §1
Candida parapsilosis = test: Antimicrobial activity against Candida parapsilosis ATCC 22019 after 24 hrs; format: functional; conditions: Lodderomyces parapsilosis, ATCC 22019, 24 h; in short: as §1
L929 [3] = test: Cytotoxicity against mouse L929 cells assessed as change in morphology at 6.25 ug/ml after 24 hrs […]; format: cell-based; conditions: l929, 24 h
In short: (§3)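 L929 fibroblasts (serum-free RPMI, 37 °C, 5% CO2) were exposed to compound for 24 h, then fixed and stained with Giemsa for 30 min at 37 °C. Excess stain was washed off with PBS, plates were air-dried, and cell morphology was examined under a phase contrast microscope against untreated controls.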

Aspergillus fumigatus [4] = test: Antimicrobial activity against Aspergillus fumigatus after 72 to 96 hrs
[5] = Cytotoxicity against mouse L929 cells assessed as viability at 12.5 to 25 ug/ml after 24 hrs by MTT assay; format: cell-based; conditions: read-out: Activity
In short: (§4)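 L929 mouse fibroblasts were grown in RPMI 1640 with 10% FBS at 37 °C under 5% CO2 and seeded at 1.0 × 10^5 cells/mL. At 80% confluence the medium was switched to serum-free RPMI, and cells were exposed 24 h to 0.09–25 µg/mL in twofold steps. After PBS washes, cells got 0.5 mg/mL MTT for 4 h at 37 °C, then DMSO for 30 min at room temperature. Viability was calculated as (A570−A630) relative to untreated cells.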

L929 [6] = test: Cytotoxicity against mouse L929 cells assessed as change in cellular morphology at 12.5 to 25 ug/ml after 24 hrs […]; format: cell-based; conditions: l929, 24 h; in short: as §3
L929 [7] = test: Cytotoxicity against mouse L929 cells at 6.25 ug/ml after 24 hrs by MTT assay; format: cell-based; conditions: l929, 24 h; in short: as §4
[8] = system: Trichophyton mentagrophytes; test: Antimicrobial activity against Trichophyton mentagrophytes after 72 to 96 hrs

Structure (SMILES)	MIC (Cryptococcus neoformans) [µg/mL]	MIC (Escherichia coli) [µg/mL]	MIC (Staphylococcus aureus) [µg/mL]	MIC (Pseudomonas aeruginosa) [µg/mL]	MIC (Aspergillus fumigatus [1]) [µg/mL]	MIC (Klebsiella pneumoniae) [µg/mL]	MIC [2] [µg/mL]	MIC (Candida albicans) [µg/mL]	MIC (Sporothrix schenckii) [µg/mL]	MIC (Candida parapsilosis) [µg/mL]	MIC (Aspergillus fumigatus [4]) [µg/mL]	MIC [8] [µg/mL]	Activity (L929 [3])	viability at 24 h [5] [%]	Activity (L929 [6])	Activity (L929 [7])
Cc1ccc2c(c1)CN(c1ccc(Cl)cc1)CO2	25 (≈ 96.3 µM)	> 50	25 (≈ 96.3 µM)	50 (≈ 193 µM)	25 (≈ 96.3 µM)	25 (≈ 96.3 µM)	12.5 (≈ 48.1 µM)	50 (≈ 193 µM)	12.5 (≈ 48.1 µM)	50 (≈ 193 µM)						
Clc1cc(Cl)c2c(c1)CN(CCN1COc3c(Cl)cc(Cl)cc3C1)CO2	25 (≈ 57.6 µM)	> 50	0.39 (≈ 0.898 µM)	> 50		1.56 (≈ 3.59 µM)		50 (≈ 115 µM)	> 50	50 (≈ 115 µM)	50 (≈ 115 µM)	25 (≈ 57.6 µM)	Non-toxic	> 90	Toxic	Non-toxic
Clc1ccccc1N1COc2c(Cl)ccc(Cl)c2C1	50 (≈ 159 µM)	> 50	12.5 (≈ 39.7 µM)	50 (≈ 159 µM)		6.25 (≈ 19.9 µM)		> 50	12.5 (≈ 39.7 µM)	50 (≈ 159 µM)	50 (≈ 159 µM)	12.5 (≈ 39.7 µM)	Non-toxic	> 90	Toxic	Non-toxic
Cc1ccc2c(c1)CN(c1ccc(F)cc1)CO2	50 (≈ 206 µM)	50 (≈ 206 µM)	50 (≈ 206 µM)	50 (≈ 206 µM)	> 50	50 (≈ 206 µM)	25 (≈ 103 µM)	> 50	25 (≈ 103 µM)	> 50						
Cc1ccc2c(c1)CN(c1ccccc1)CO2	> 50	25 (≈ 111 µM)	50 (≈ 222 µM)	> 50		50 (≈ 222 µM)		> 50	12.5 (≈ 55.5 µM)	50 (≈ 222 µM)	50 (≈ 222 µM)	25 (≈ 111 µM)				

These reach a lower MIC (Cryptococcus neoformans). Values come first.

MIC (Cryptococcus neoformans) [µg/mL]	MIC (Escherichia coli) [µg/mL]	MIC (Staphylococcus aureus) [µg/mL]	MIC (Pseudomonas aeruginosa) [µg/mL]	MIC (Aspergillus fumigatus [1]) [µg/mL]	MIC (Klebsiella pneumoniae) [µg/mL]	MIC [2] [µg/mL]	MIC (Candida albicans) [µg/mL]	MIC (Sporothrix schenckii) [µg/mL]	MIC (Candida parapsilosis) [µg/mL]	MIC (Aspergillus fumigatus [4]) [µg/mL]	MIC [8] [µg/mL]	Structure (SMILES)	Activity (L929 [3])	viability at 24 h [5] [%]	Activity (L929 [6])	Activity (L929 [7])
12.5 (≈ 34.2 µM)	> 50	12.5 (≈ 34.2 µM)	> 50		> 50		12.5 (≈ 34.2 µM)	6.25 (≈ 17.1 µM)	25 (≈ 68.4 µM)	50 (≈ 137 µM)	3.12 (≈ 8.54 µM)	Clc1ccc2c(c1)CN(CCN1COc3ccc(Cl)cc3C1)CO2	Non-toxic	> 90	Toxic	Non-toxic
12.5 (≈ 44.6 µM)	> 50	6.25 (≈ 22.3 µM)	> 50		> 50		12.5 (≈ 44.6 µM)	6.25 (≈ 22.3 µM)	25 (≈ 89.2 µM)	25 (≈ 89.2 µM)	3.12 (≈ 11.1 µM)	Clc1ccc2c(c1)CN(c1ccccc1Cl)CO2	Non-toxic	> 90	Toxic	Non-toxic
